# Test results as given in ChEMBL document CHEMBL1156252, “Sigma-1 ligands: Tic-hydantoin as a key pharmacophore” (Eur J Med Chem, 2010).
# pIC50: −log10 of the molar value.
# Biological target: not listed separately
# Assay: Displacement of [3H]DTG […] from sigma 2 receptor in rat cerebral cortex after 120 mins
# Type: tissue-based
# Procedure, shortened: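 Rat cerebral cortex membranes incubated with […] (5 nM) plus (+)-pentazocine (300 nM) to mask σ1 sites, with a concentration range of test compound, 2 h at 22 °C in 5 mM Tris/HCl pH 7.4. […] Bound ligand was collected by GF/B filtration, washed with ice-cold saline and counted by liquid scintillation.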
row,Structure (SMILES),pIC50
1,CN(CCCN1C(=O)[C@@H]2Cc3ccccc3CN2C1=O)Cc1ccccc1,< 6.30

# Biological target: Sigma-1 receptor (Homo sapiens, Jurkat)
# Assay: Displacement of [3H](+)-pentazocine from sigma 1 receptor in human Jurkat cells by scintillation counting
row,Structure (SMILES),pIC50
1,CN(CCCn1c(=O)[nH]c2ccc(Cl)cc2c1=O)Cc1ccccc1,< 6.70
2,CN(CCCN1C(=O)[C@H](Cc2ccccc2)N(C)C1=O)Cc1ccccc1,< 6.70
3,CN(CCCN1C(=O)c2ccncc2C1=O)Cc1ccccc1,< 6.70
4,CN(CCCN1C(=O)c2cccnc2C1=O)Cc1ccccc1,< 6.70
5,CN(CCCn1c(=O)[nH]c2ccccc2c1=O)Cc1ccccc1,6.94

# Next, values leading:
row,pIC50,Structure (SMILES)
1,6.99,CN(CCCn1c(=O)[nH]c2ccc(I)cc2c1=O)Cc1ccccc1
2,7.24,CN(CCCN1C(=O)[C@H]2Cc3ccccc3C[C@H]2C1=O)Cc1ccccc1
3,8.35,CN(CCCN1C(=O)C2Cc3ccccc3CN2C1=S)Cc1ccccc1 (centres undefined)
